In experiment [1] the test system is L-FABP T94A variant human subjects. Particulars: cited from earlier work.
Experiment [2] addresses T1, rat L-FABP (Rattus norvegicus, UniProt P02692).
T1 sequence (P02692 1-127): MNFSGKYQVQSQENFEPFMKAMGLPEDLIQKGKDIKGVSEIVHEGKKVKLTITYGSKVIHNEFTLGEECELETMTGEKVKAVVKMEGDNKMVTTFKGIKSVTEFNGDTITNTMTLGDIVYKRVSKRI
The experiment is described as follows: Circular dichroism, ligand-induced secondary structure change. Particulars: rat L-FABP 0.5 μM, 5 μM ligand, CD. The method in brief:
(§1)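 Recombinant delipidated L-FABP (0.5 μM, by amino acid analysis) in 10 mM potassium phosphate pH 7.4. Ligand added to 5 μM from a 500 μM ethanol stock, giving 1% ethanol final. Stirred 10 min at 25 °C, then scanned 185–250 nm. Ten scans were averaged, buffer/ligand/ethanol background subtracted and smoothed. Secondary structure was analysed by CONTIN against the SDP48 reference set, and % change was taken relative to protein alone.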
For orientation: Circular dichroism is widely used to follow secondary structure.

Experiment [3] concerns the target T2, human wild-type L-FABP T94T (Homo sapiens, UniProt P07148).
T2 sequence (P07148 1-127): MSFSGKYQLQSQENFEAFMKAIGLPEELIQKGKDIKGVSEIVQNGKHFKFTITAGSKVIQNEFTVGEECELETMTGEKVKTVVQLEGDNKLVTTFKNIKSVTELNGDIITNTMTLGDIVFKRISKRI
The experiment is described as above. Particulars: T94T 0.5 μM, 5 μM ligand, CD. The method in brief:
as §1

For experiment [4], the target named is T3, human L-FABP T94A variant (Homo sapiens, UniProt P07148, T94A).
T3 sequence (P07148 1-127 T94A): T2 sequence (P07148 1-127) with T94A
The description is as above. Particulars: T94A 0.5 μM, 5 μM ligand, CD. The method in brief: as §1

The target of experiment [5] is T3, human L-FABP T94A variant. The experiment is described as follows: ANS displacement assay. Format: binding.
The target of experiment [6] is T2, human wild-type L-FABP T94T. The experiment is described as follows: ANS displacement assay. Format: binding.
For experiment [7], the target named is T1, rat L-FABP. The experiment is described as follows: ANS displacement assay. Format: binding. Put shortly:
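Recombinant rat L-FABP (500nM, quantified by amino acid analysis) incubated 10 min with ANS (35μM) at pH 7.4, then titrated with small ligand aliquots. ANS emission scanned 410–600nm (380nm excitation). % ANS fluorescence remaining plotted vs ligand concentration gives EC50.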

Experiment [8] has as its target T94T and T94A. Particulars: cited from earlier work.
Experiment [9] addresses T1, rat L-FABP. The experiment is described as follows: ANS binding to L-FABP.
The target in experiment [10] is T3, human L-FABP T94A variant. The experiment is described as follows: ANS binding to L-FABP.
The target of experiment [11] is human L-FABP. Particulars: human L-FABP bound one ANS; cited from earlier work.
The target in experiment [12] is T2, human wild-type L-FABP T94T. The experiment is described as follows: ANS binding to L-FABP.
[13] abbreviates: read-out: ANS Displacement – Ki, T94A 500nM, ANS 35μM, ND: no displacement.
Setting [14] is: read-out: ANS Displacement – Ki, T94T 500nM, ANS 35μM, ND: no displacement.
The mark [15] stands for this setting: read-out: ANS Displacement – Ki, rat L-FABP 500nM, ANS 35μM, ND: no displacement.

Changes are numbered by the printed parent chain. Several values for one entry are separate records, joined by “and”; a condition that tells them apart may be missing. Identical values can stand only once. Counter-ions that a name gives are not always drawn. Like-named read-outs stand apart in the source and are kept apart here. A value given as a limit tells only on which side of the number the result lay.

Data on 16 compounds can be found in publication PMC4014002 (The FEBS journal, 2014).

As to `CC(C)OC(=O)C(C)(C)Oc1ccc(C(=O)c2ccc(Cl)cc2)cc1` [fenofibrate], in experiment [1], the “lowering of elevated plasma triglyceride to basal levels” value is on record as “less effective in lowering elevated plasma triglyceride to basal levels”.
With `CCCCCCCC/C=C\CCCCCCCC(=O)OC(CO)CO` [2-OMG, 2-oleoyl glycerol], the “change in secondary structure (L-FABP/ligand – L-FABP only)” value (“change … (L-FABP/ligand – L-FABP only)” below) in [2], in experiment [3] and in experiment [4] was “no or only small changes” each time.
By Ki is commonly meant the equilibrium dissociation constant of an inhibitor or competing ligand from its target. Take `CCCCCCCC/C=C\CCCCCCCC(=O)O[C@H](COC(=O)CCCCCCCCCCCCCCC)COP(=O)(O)O` [POPA, 1-palmitoyl-2-Oleoyl-sn-Glycero-3-Phosphate monosodium salt]: the Ki was 2800 ± 200 nM in experiment [5] (setting [13]), 2800 ± 300 nM in experiment [6] (setting [14]) and 9100 ± 800 nM in [7] (setting [15]).
On to `CCCCCCCCCCCCCCCC(=O)O` [Palmitic acid, palmitic acid], for which the Ki in experiment [5] turned out to be 43 ± 1 nM; in experiment [6], 38 ± 1 nM; in [7], 48 ± 1 nM.
For the compound `CCCCCCCC/C=C\CCCCCCCC(=O)O` [Oleic acid, oleic acid], the Ki in [7] is 43 ± 2 nM.
As to `CC(C)CCC[C@@H](C)CCC[C@@H](C)CCCC(C)CC(=O)O` (stereo partly drawn) [phytanic acid], the “Ki, T94T compared with T94A” value in [8] was “same (or similar) Ki”.
For `CCCCC/C=C\C/C=C\C/C=C\C/C=C\CCCC(=O)O` [Arachidonic acid, arachidonic acid], the results for the Ki in experiment [5], in experiment [6] and in experiment [7] were 108 ± 6 nM, 113 ± 6 nM and 110 ± 6 nM, respectively. Also, the “change … (L-FABP/ligand – L-FABP only)” value in [4] is reported as under 8%.
As for `CCCCCCCC/C=C\CCCCCCCC(=O)OC[C@@H](O)COP(=O)(O)O` [LPA, Oleoyl-L-α-lysophosphatidic acid sodium salt], the Ki worked out at 36 ± 4 nM in [5] (setting [13]) and 52 ± 7 nM in experiment [6] (setting [14]).
Consider `CCCCCCCC/C=C\CCCCCCCC(=O)SCCNC(=O)CCNC(=O)[C@H](O)C(C)(C)COP(=O)(O)OP(=O)(O)OC[C@H]1O[C@@H](n2cnc3c(N)ncnc32)[C@H](O)[C@@H]1OP(=O)(O)O` [Oleoyl CoA, Oleoyl Coenzyme A], for which the Ki in [5] (setting [13]) turned out to be 1030 ± 20 nM; in experiment [6] (setting [14]), 1110 ± 40 nM; in experiment [7] (setting [15]), 2410 ± 120 nM.
Regarding `CCCCCCCCCCCCCCCCCC(=O)O` [Stearic acid], the Ki in experiment [5] worked out at 28 ± 1 nM; in experiment [6], 29 ± 2 nM; in [7], 37 ± 4 nM.
Regarding `CC/C=C\C/C=C\C/C=C\C/C=C\C/C=C\C/C=C\CCC(=O)O` [Docosahexaenoic acid, cis-4,7,10,13,16,19-docosahexaenoic acid], the Ki turned out to be 65 ± 9 nM in [5], 72 ± 5 nM in [6] and 81 ± 15 nM in experiment [7].
What is called Kd is the constant that tells how readily two partners part at equilibrium. Take `O=S(=O)(O)c1cccc2cccc(Nc3ccccc3)c12` [ANS, 1-anilinonaphthalene-8-sulfonic acid]: the Kd in experiment [9] is 2500 ± 200 nM; in experiment [10], 2400 ± 100 nM; in [11], 2000 nM; in experiment [12], 2300 ± 100 nM. Moreover, the “Fluorescence emission Maximum” value is reported as 477 nm in [9] (ANS bound to rat L-FABP), 480 nm in experiment [10] (ANS bound to T94A) and 480 nm in [12] (ANS bound to T94T). For the same compound, in experiment [9] (forward titration, 500nM rat L-FABP), the Bmax is 1.4 and 1.42 ± 0.01. Also, the “A.U./nM when fully bound (ANS fluorescence intensity/nM)” value in experiment [9] (reverse titration, ANS 100nM, rat L-FABP) is 0.8 A.U./nM and 0.78 ± 0.02 A.U./nM; in experiment [10] (reverse titration, ANS 100nM, T94A) it was 1.0 A.U./nM and 0.98 ± 0.04 A.U./nM; in experiment [12] (reverse titration, ANS 100nM, T94T) it was 1.0 A.U./nM and 1.03 ± 0.01 A.U./nM.
`CCCCC/C=C\C/C=C\CCCCCCCC(=O)O` [Linoleic acid, linoleic acid]: the inhibition constant (Ki) in [5] turned out to be 132 ± 3 nM; in experiment [6], 113 ± 5 nM; in experiment [7] it was 81 ± 5 nM.
As for `CC(C)(Oc1ccc(C(=O)c2ccc(Cl)cc2)cc1)C(=O)O` [fenofibric acid], the “Ki, T94T compared with T94A” value in experiment [8] is reported as “same (or similar) Ki”.
Consider `CCC=CCC=CCC=CCC=CC/C=C\CCCC(=O)O` [Eicosapentaenoic acid, cis-5,8,11,14,17-eicosapentaenoic acid], for which the results for the Ki in experiment [5], in experiment [6] and in [7] were 190 ± 10 nM, 200 ± 30 nM and 240 ± 30 nM, respectively.
Regarding `CCCCCCCC/C=C\CCCCCCCC(=O)O[C@@H](CO)COC(=O)CCCCCCCCCCCCCCC` [PODG, 1-palmitoyl-2-oleoyl-sn-glycerol], the “change … (L-FABP/ligand – L-FABP only)” value in experiment [2], in [3] and in [4] was “no or only small changes” throughout.
